# Screens: PubChem BioAssay, Johns Hopkins Ion Channel Center
# Rows were chosen to be rich in hits. Some 3.1% of all compounds tested hit in one or more screens of this group.
# hERG rescue = compounds protecting human hERG from proarrhythmic drug block; activation (rescue from dofetilide block), less the hit threshold, % at 10 µM; actives 0.51% (n = 310,000); AID 1511; CHO-hERG, FluxOR thallium flux, dofetilide IC70 present;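 active means activation above the mean of controls blocked by dofetilide plus 5 SD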;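 further: thallium influx through hERG after potassium depolarization seen as dye fluorescence rise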
# KCNQ1 inh = human KCNQ1 channel inhibition; actives 1.3% (n = 310,000); CHO-K1 KCNQ1, FluxOR thallium flux fluorescence; hits give high values; AID 2642; P51787; B-score at 10 µM;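 active means compounds whose thallium flux B-score, printed positive for inhibition, exceeds three library SD while starting fluorescence stays within three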;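 further: channel opened by potassium depolarization with thallium stimulus after 20 min compound exposure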
# KCNK3 inh = human KCNK3 channel inhibition, primary screen; CHO-KCNK3 thallium flux, FluxOR fluorescence; hits give low values; AID 602410; B-score at 10 µM; actives 0.84% (n = 340,000); O14649;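 active means B-score under library mean minus 4 SD, starting fluorescence ratio at most library mean plus 5 SD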;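 further: more negative B-score means stronger inhibition of thallium flux through KCNK3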
# KCNQ1 act = potentiators or activators of human KCNQ1 potassium channel; B-score at 10 µM; P51787; actives 0.35% (n = 310,000); CHO-K1 KCNQ1, thallium flux FluxOR fluorescence; hits give high values;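 active means fluorescence ratio B-score, a plate-corrected score, at least three library SD, with initial intensity B-score within 5 SD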
#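 Medium – assay buffer, equal DMSO in all wells · Material – CHO-K1 cell line with stable KCNQ1 potassium channel expression · Signal – kinetic FluxOR thallium fluorescence, 10-s 1-Hz baseline, 110-s post-stimulus read · Compound – single concentration per compound, DMSO matched to controls · Schedule – 37 °C overnight plating, 90-min dark dye load, 20-min compound pretreatment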
# KCNK9 inh = blocks the human KCNK9 two-pore domain potassium channel | Q9NPC2 | HEK293 KCNK9, FluxOR thallium flux fluorescence; hits give low values | B-score at 10 µM | actives 1.2% (n = 310,000);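 active means ratio B-score over 3 SD below the library mean, with starting fluorescence within 5 SD of its mean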;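 further: negative B-score means less thallium flux so channel inhibition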
# The depositor's hits bear a star; i = inactive; · = no result given.
SMILES,hERG rescue,KCNQ1 inh,KCNK3 inh,KCNQ1 act,KCNK9 inh
OCCN(Cc1ccccc1)Cc1ccc(C(F)(F)F)cc1,-6.1,i,i,i,-6.87*
Fc1ccc(CNc2nc(-c3ccccc3)nc3ccccc23)cc1,-13.0,i,i,i,i
O=C(Cc1noc2ccccc12)NNC(=S)Nc1ccccc1,5.7*,i,i,i,i
COc1ccc(/C=N/N2C(=O)c3ccccc3C2=O)cc1,-0.5,i,i,i,i
C=CCOc1cccc(/C=N/NC(=O)CN2CCCCC2)c1,-6.5,i,i,i,i
COC(=O)C1=C(C)NC(=O)/C1=C\c1cc(C)n(-c2cccc(C)c2)c1C,-16.7,9*,i,i,i
CCOC(=O)C1CCN(C(=O)c2cccc(Cl)c2)CC1,-10.6,i,i,i,i
CCN(CC)c1ccc2cc(-c3nc4ccccc4n3C)c(=O)oc2c1,-10.3,i,i,i,i
CCOC(=O)c1ccccc1NC(=O)COC(=O)C1CCCC1,-12.3,i,i,i,i
CCCN1C2CCCC1CC(NC(=O)c1ccccc1OC)C2 (stereo not drawn),-4.8,8*,i,i,i
CCCN1C(=O)/C(=C/C=C2\N(CC)c3ccccc3C2(C)C)SC1=S,-12.0,8*,i,i,i
Cc1nc2sc3c(NCc4ccco4)ncnc3c2c2c1COC(C)(C)C2,-9.0,i,i,i,i
CCOc1ccccc1NC1=C(Cl)C(=O)N(c2ccccc2)C1=O,-11.2,i,i,13*,i
Oc1c(Br)cc(Br)cc1C=Nc1ccc2c(c1)OCCO2,-8.5,i,i,14*,i
Cc1csc2nc(SCC(=O)N3CCN(c4ccccc4)CC3)[nH]c(=O)c12,-8.6,i,i,i,i
Cc1cc(C)n(-c2nc3ccccc3nc2Nc2ccc3c(c2)OCO3)n1,-13.9,i,i,i,-7.26*
COc1ccc(-c2nn(-c3ccccc3)cc2C(=O)NC2CCC(C)CC2)cc1 (stereo not drawn),-16.6,i,i,i,i
CC(=O)N[C@H]1[C@H](OC2CCCCC2)O[C@H](COC(C)=O)[C@@H](OC(C)=O)[C@@H]1OC(C)=O,-1.8,i,i,8*,i
O=C(NCCc1ccc(Cl)cc1)C1CCCN1C(=O)Nc1ccccc1 (stereo not drawn),-2.2,i,i,i,i
Cc1ccc(CNC(=O)C2(NC(=O)Nc3ccc(C)cc3)CCCCC2)cc1,4.6*,i,i,i,i
COc1ccc2ccccc2c1C1CC(=O)N2CN(Cc3ccco3)CSC2=C1C#N (stereo not drawn),-5.8,7*,i,i,i
CCCC(=O)C1=C(O)C(C(=O)OC)C(C)(C)CC1=Nc1cccc2ccccc12 (stereo not drawn),-4.3,6*,i,i,i
COCc1cc(N2CCOCC2)nc(SCc2ccc(Cl)cc2)n1,-4.0,i,i,i,i
Cc1cccc(NC(=S)N/N=C/C(C)c2ccccc2)c1C (stereo not drawn),4.8*,i,i,i,i
O=[N+]([O-])c1ccc2nc(/C=C/c3ccc(Cl)cc3)[nH]c2c1,-13.8,11*,i,i,i
SMILES,hERG rescue,KCNQ1 inh,KCNK3 inh,KCNQ1 act,KCNK9 inh
O=C(O)c1ccc(S(=O)(=O)c2ccc3c(c2)C(=O)N(NC(=O)c2cccnc2)C3=O)cc1,-11.8,i,i,i,i
Cc1cccc(N2C(=O)CC(Sc3nc(C)c4c(n3)CCCC4)C2=O)c1 (stereo not drawn),-9.7,i,i,i,i
Cc1noc(C)c1NC(=O)Nc1ccc2c(c1)CC(=O)N([C@H](C)CO)C[C@@H](C)[C@H](CN(C)CC1CCCCC1)O2,·,·,i,·,·
Cc1ccc(OC(C)C(=O)Nc2ccccc2C(=O)NCc2cccnc2)cc1C (stereo not drawn),-24.1,6*,i,i,i
COC(=O)c1sccc1NC(=O)c1cc2c(s1)CCCC2,-8.7,i,i,i,-6.73*
COc1ccccc1C(CC(=O)Nc1ccc(Cl)cc1)c1ccc(OC(C)C)cc1 (stereo not drawn),-5.8,i,i,i,i
N#CC(c1ccccc1)c1ccc2c(C(F)(F)F)cc(C(F)(F)F)nc2n1 (stereo not drawn),-1.5,i,i,i,i
